In paper PMC4885513 (The Journal of Pharmacology and Experimental Therapeutics, 2016):
“Also recorded” adds a separate entry of the source. Like-named read-outs stand apart in the source and are kept apart here.

Columns and labels:
[1] = test system: GABAA channels; settings: ref Khom et al., 2007; cited from earlier work
[2] = molecular target: T1, α1β3γ2S receptors (Rattus norvegicus, UniProt P62813+P63079); settings: GABA EC3-7, Xenopus oocytes, ref Luger et al. (2015); cited from earlier work
[3] = test system: pentylenetetrazole (PTZ)-induced seizure threshold; experiment: PTZ-induced seizure threshold; type: in vivo, male C57BL/6N mice; settings: for PTZ-induced seizure threshold: 30 min before test, saline control 40.4 ± 1.4
Outline: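 Male C57BL/6N mice aged 3–6 months received compound i.p. 30 min before testing. Vehicle was 0.9% NaCl with 10% DMSO and 3% Tween 80. PTZ (10 mg/ml in saline, pH 7.4) was infused into the tail vein at 100 µl/min in freely moving animals until seizure onset. Threshold was the infused PTZ dose per body weight (mg/kg). ≥3 mice per point; one-way ANOVA with Bonferroni.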

[4] = molecular target: α1β2γ2S receptors (Rattus norvegicus, UniProt P62813+P63138); experiment: IGABA enhancement; type: cell-based; settings: for Emax: read-out: maximal IGABA enhancement (Emax); for Hill-coefficient (nH): α1β2γ2S, GABA EC3-7, Xenopus oocytes
Outline: (§1)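 Rat α1, β1/β2/β3 and γ2S cRNAs (100–2000 ng/μl/subunit, about 10–50 nl) were injected into collagenase-treated stage V–VI Xenopus oocytes held at 18°C in ND96. The α:β:γ ratio was 1:1:10 for β2 and β3 and 3:1:10 for β1. Recordings used two-electrode voltage clamp at −70 mV in a HEPES bath at pH 7.4. Compound (≤500 µM, DMSO matched) was applied with per-oocyte GABA EC3–7 by fast perfusion. Oocytes above 5 µA were excluded. Enhancement = I(GABA+Comp)/IGABA − 1, Hill-fitted for EC50, Emax and nH; ≥3 oocytes, ≥2 batches.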

[5] = test system: pentylenetetrazole (PTZ)-induced seizure threshold; settings: 3 mg/kg i.p., 30 min before test; ref Hintersteiner et al. (2014); cited from earlier work
[6] = test system: locomotor activity; experiment: Open-field test; type: in vivo, male C57BL/6N mice; settings: for total distance covered in the open field test: 30 min before test, 10 min test, control 38.3 ± 1.5 m
[7] = molecular target: α1β1γ2S receptors (Rattus norvegicus, UniProt P15431+P62813); experiment: IGABA enhancement; type: cell-based; settings: for Emax: read-out: maximal IGABA enhancement (Emax); for Hill-coefficient (nH): α1β1γ2S, GABA EC3-7, Xenopus oocytes
Outline: as §1

[8] = molecular target: T1, α1β3γ2S receptors; experiment: IGABA enhancement; type: cell-based; settings: for Emax: read-out: maximal IGABA enhancement (Emax); for Hill-coefficient (nH): GABA EC3-7, Xenopus oocytes
Outline: as §1

α1β2γ2S receptors, sequence (P63138 25-474 limits assumed): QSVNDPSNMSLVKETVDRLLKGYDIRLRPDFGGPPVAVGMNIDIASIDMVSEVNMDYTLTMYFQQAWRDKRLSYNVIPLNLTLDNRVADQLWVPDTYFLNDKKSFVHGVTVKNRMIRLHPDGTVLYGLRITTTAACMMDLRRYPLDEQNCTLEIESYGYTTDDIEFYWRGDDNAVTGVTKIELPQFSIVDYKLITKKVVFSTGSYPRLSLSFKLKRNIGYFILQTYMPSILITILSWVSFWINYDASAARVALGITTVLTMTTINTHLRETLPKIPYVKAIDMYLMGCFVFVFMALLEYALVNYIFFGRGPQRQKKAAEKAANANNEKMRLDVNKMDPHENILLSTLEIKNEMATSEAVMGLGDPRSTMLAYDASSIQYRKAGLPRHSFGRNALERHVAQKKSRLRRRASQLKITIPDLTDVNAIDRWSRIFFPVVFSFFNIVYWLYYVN
α1β2γ2S receptors, sequence (P62813 28-455): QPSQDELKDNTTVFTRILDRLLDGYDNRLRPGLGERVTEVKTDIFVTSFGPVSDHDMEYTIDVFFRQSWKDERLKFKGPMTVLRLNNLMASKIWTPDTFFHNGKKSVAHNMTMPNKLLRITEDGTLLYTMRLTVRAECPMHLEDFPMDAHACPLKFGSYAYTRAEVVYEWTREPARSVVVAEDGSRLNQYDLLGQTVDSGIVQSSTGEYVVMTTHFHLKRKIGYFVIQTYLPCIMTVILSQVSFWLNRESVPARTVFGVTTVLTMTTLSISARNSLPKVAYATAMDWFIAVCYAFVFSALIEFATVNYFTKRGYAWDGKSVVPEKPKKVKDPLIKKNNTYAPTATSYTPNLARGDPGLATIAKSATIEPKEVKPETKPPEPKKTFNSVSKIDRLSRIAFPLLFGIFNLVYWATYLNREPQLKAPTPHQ
α1β2γ2S receptors, sequence (P18508 39-466 partner): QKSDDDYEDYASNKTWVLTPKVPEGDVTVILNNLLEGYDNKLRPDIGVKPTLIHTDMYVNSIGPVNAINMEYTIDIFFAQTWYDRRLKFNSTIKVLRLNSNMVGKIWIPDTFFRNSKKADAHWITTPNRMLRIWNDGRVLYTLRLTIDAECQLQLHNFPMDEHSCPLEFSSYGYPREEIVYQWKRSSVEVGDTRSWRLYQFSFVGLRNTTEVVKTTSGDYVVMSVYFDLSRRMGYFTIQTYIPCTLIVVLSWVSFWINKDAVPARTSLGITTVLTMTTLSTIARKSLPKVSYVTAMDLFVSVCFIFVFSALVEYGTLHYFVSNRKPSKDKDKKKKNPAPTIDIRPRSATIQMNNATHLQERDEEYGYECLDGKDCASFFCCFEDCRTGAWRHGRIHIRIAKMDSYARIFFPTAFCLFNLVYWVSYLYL
T1 sequence (P63079 26-473): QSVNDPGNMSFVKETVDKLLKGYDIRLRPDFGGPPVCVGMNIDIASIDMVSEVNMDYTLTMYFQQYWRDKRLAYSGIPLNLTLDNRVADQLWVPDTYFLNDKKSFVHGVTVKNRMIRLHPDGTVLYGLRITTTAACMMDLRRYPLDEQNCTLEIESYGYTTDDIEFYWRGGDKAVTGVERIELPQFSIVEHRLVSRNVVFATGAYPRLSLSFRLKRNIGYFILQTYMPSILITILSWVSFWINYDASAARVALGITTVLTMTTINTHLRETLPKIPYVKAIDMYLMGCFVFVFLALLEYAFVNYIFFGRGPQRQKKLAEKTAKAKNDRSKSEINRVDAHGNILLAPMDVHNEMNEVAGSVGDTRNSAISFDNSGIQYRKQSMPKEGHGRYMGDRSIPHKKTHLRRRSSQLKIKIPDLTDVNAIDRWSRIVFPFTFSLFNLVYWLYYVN
T1 sequence (P62813 28-455): as the sequence (P62813 28-455) above
T1 sequence (P18508 39-466 partner): as the sequence (P18508 39-466 partner) above
α1β1γ2S receptors, sequence (P15431 26-474): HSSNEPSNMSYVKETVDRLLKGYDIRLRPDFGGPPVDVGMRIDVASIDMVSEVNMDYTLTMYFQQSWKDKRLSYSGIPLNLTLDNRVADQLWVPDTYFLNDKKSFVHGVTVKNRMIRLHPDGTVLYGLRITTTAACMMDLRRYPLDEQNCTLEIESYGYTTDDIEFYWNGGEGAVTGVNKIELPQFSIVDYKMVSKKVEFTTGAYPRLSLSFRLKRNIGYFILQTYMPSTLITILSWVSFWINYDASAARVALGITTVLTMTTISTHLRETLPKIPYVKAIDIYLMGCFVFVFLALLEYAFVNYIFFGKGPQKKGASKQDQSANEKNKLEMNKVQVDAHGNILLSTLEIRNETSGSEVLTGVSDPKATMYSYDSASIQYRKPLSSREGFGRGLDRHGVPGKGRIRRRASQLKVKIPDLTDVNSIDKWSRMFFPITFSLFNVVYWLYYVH
α1β1γ2S receptors, sequence (P62813 28-455): as the sequence (P62813 28-455) above
α1β1γ2S receptors, sequence (P18508 39-466 partner): as the sequence (P18508 39-466 partner) above

Compound	EC50 [4] [µM]	Emax [4] [%]	Hill-coefficient (nH) [4]	total distance covered in the open field test ([6]; 30 mg/kg i.p.) [m]	EC50 [7] [µM]	Emax [7] [%]	Hill-coefficient (nH) [7]	EC50 [8] [µM]	Emax [8] [%]	Hill-coefficient (nH) ([8]; α1β3γ2S)	effect on locomotor activity vs control ([6]; low doses (≤10 mg/kg) i.p.)	PTZ-induced seizure threshold ([3]; 10 mg/kg i.p.) [mg/kg PTZ]	PTZ-induced seizure threshold ([3]; 30 mg/kg i.p.) [mg/kg PTZ]	effect on locomotor activity vs control ([6]; any tested dose i.p.)	other results
CC1=C2[C@H](/C=C(\C)C(=O)O)CC[C@@H](C)[C@H]2CC1 [VA, Valerenic acid, reference compound]	23.1 ± 4.2	721 ± 68	1.4 ± 0.2	37.6 ± 2.5	74.4 ± 19.3	111 ± 16	1.6 ± 0.5	–	–	–	–	49.0 ± 1.8	43.4 ± 1.8	did not differ significantly	concentration directly activating GABAA channels in the absence of GABA [1]: ≥ 30 µM; Hill-coefficient (nH) [2]: 1.5 ± 0.3; effect on PTZ-induced seizure threshold ([3]; doses <3 mg/kg body weight i.p.): did not alter seizure threshold; PTZ-induced seizure threshold [5]: 47.7 ± 1.4 mg/kg PTZ; total distance covered in the open field test ([6]; 1 mg/kg i.p.): 34.9 ± 1.3 m; total distance covered in the open field test ([6]; 3 mg/kg i.p.): 38.7 ± 2.1 m; total distance covered in the open field test ([6]; 10 mg/kg i.p.): 38.0 ± 1.4 m
CC1=C2[C@H](/C=C(\C)C#N)CC[C@@H](C)[C@H]2CC1 [VA-CN, (E)-3-((4S,7R,7aR)-3,7-dimethyl-2,4,5,6,7,7a-hexahydro-1H-inden-4-yl)-2-methylacrylonitrile]	56.5 ± 13.3	765 ± 117	2.5 ± 0.7	31.5±1.5	73 ± 38.7	55 ± 14	1.7 ± 0.7	42.4 ± 15.8	522 ± 114	2.1 ± 0.8	did not affect locomotor activity	51.1 ± 0.6	–	–	–
CCN(CC)C(=O)/C(C)=C/[C@@H]1CC[C@@H](C)[C@H]2CCC(C)=C12 [VA-DEA, (E)-3-((4S,7R,7aR)-3,7-dimethyl-2,4,5,6,7,7a-hexahydro-1H-inden-4-yl)-N,N-diethyl-2-methylacrylamide]	54.4 ± 11.1	573 ± 33	1.6 ± 0.3	–	97.2 ± 33.8	318 ± 84	1.8 ± 0.3	80.8 ± 31.3	374 ± 102	1.9 ± 0.5	–	–	48.7±1.7	did not reveal any significantly different behavior	–
CC1=C2[C@H](/C=C(\C)C(=O)N(C)C)CC[C@@H](C)[C@H]2CC1 [VA-DMA, (E)-3-((4S,7R,7aR)-3,7-dimethyl-2,4,5,6,7,7a-hexahydro-1H-inden-4-yl)-N,N,2-trimethylacrylamide]	63.9 ± 23.7	594 ± 36	1.3 ± 0.2	–	52.5 ± 20.1	305 ± 67	1.7 ± 0.5	48 ± 16	415 ± 61	1.4 ± 0.2	–	–	–	did not reveal any significantly different behavior	effect on PTZ-induced seizure threshold vs diluent-treated controls ([3]; any tested dose i.p.): did not significantly differ
CC1=C2[C@H](/C=C(\C)c3nnn[nH]3)CC[C@@H](C)[C@H]2CC1 [VA-TET, 5-((E)-1-((4S,7R,7aR)-3,7-dimethyl-2,4,5,6,7,7a-hexahydro-1H-inden-4-yl)prop-1-en-2-yl)-1H-tetrazole]	34.1 ± 6.3	–	1.0 ± 0.1	19.2 ± 2.1	23.5 ± 10.9	176 ± 43	1.8 ± 0.6	6 ± 1	668 ± 57	1.1 ± 0.1	did not affect locomotor activity	–	–	–	increase in potency on β3-containing receptors compared with VA ([8]; EC50 ratio VA / VA-TET, α1β3γ2S): approximately threefold; PTZ-induced seizure threshold ([3]; 0.3 mg/kg i.p.): 47.3 ± 0.5 mg/kg PTZ; effect on PTZ-induced seizure threshold ([3]; doses ≥1 mg/kg i.p.): lost its anticonvulsive properties; effect on locomotor activity vs control ([6]; doses ≥10 mg/kg i.p.): reduced locomotion

Molecules with a lower EC50 [4], results first:

EC50 [4] [µM]	Emax [4] [%]	Hill-coefficient (nH) [4]	total distance covered in the open field test ([6]; 30 mg/kg i.p.) [m]	EC50 [7] [µM]	Emax [7] [%]	Hill-coefficient (nH) [7]	EC50 [8] [µM]	Emax [8] [%]	Hill-coefficient (nH) ([8]; α1β3γ2S)	effect on locomotor activity vs control ([6]; low doses (≤10 mg/kg) i.p.)	Compound	PTZ-induced seizure threshold ([3]; 10 mg/kg i.p.) [mg/kg PTZ]	PTZ-induced seizure threshold ([3]; 30 mg/kg i.p.) [mg/kg PTZ]	effect on locomotor activity vs control ([6]; any tested dose i.p.)	other results
14 ± 2.2	–	1.4 ± 0.2	23.5±2.2	66.6 ± 34.6	218 ± 78	1.8 ± 0.6	7.5 ± 1.8	972 ± 69	1.5 ± 0.2	–	CC1=C2[C@H](/C=C(\C)C(N)=O)CC[C@@H](C)[C@H]2CC1 [VA-A, (E)-3-((4S,7R,7aR)-3,7-dimethyl-2,4,5,6,7,7a-hexahydro-1H-inden-4-yl)-2-methylacrylamide]	55.4 ± 0.7	50.6 ± 2.2	–	PTZ-induced seizure threshold ([3]; 3 mg/kg i.p.): 57.9 ± 1.9 mg/kg PTZ; total distance covered in the open field test ([6]; 10 mg/kg i.p.): 29.9 ± 2.6 m; effect on locomotor activity vs control ([6]; doses of 1 and 3 mg/kg i.p.): did also not affect the total distance covered; effect on locomotor activity vs control ([6]; doses ≥10 mg/kg i.p., 10 mg/kg): reduced locomotion; also recorded: reduced locomotor activity
11 ± 3.6	554 ± 49	1.6 ± 0.3	–	51.4 ± 19.8	458 ± 124	1.6 ± 0.3	27.2 ± 6.7	677 ± 64	1.3 ± 0.2	–	CCNC(=O)/C(C)=C/[C@@H]1CC[C@@H](C)[C@H]2CCC(C)=C12 [VA-EA, (E)-3-((4S,7R,7aR)-3,7-dimethyl-2,4,5,6,7,7a-hexahydro-1H-inden-4-yl)-N-ethyl-2-methylacrylamide]	–	55.6 ± 0.4	did not reveal any significantly different behavior	–
9.1 ± 1.4	917 ± 36	1.5 ± 0.1	29.7 ± 2.0	58.1 ± 16.5	387 ± 56	1.6 ± 0.3	12.7 ± 0.9	–	1.5 ± 0.1	did not affect locomotor activity	CNC(=O)/C(C)=C/[C@@H]1CC[C@@H](C)[C@H]2CCC(C)=C12 [VA-MA, (E)-3-((4S,7R,7aR)-3,7-dimethyl-2,4,5,6,7,7a-hexahydro-1H-inden-4-yl)-N,2-dimethylacrylamide]	50.4±1.4	63.6 ± 2.5	–	effect on locomotor activity vs control ([6]; doses ≥10 mg/kg i.p.): reduced locomotion
